The source of these data is ChEMBL document CHEMBL5506001 (J Med Chem, 2024).

The species entered for data set [1] is Bos taurus. Description: Activation of full-length myosin ATPase activity in bovine Cardiomyofibril in presence of CaCl2 and ATP by HTS assay. The class given is tissue-based. The method, boiled down: (§1)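 Calcium-stimulated ATPase activity of cardiac myofibrils (bovine), slow skeletal myofibrils (bovine masseter), fast skeletal myofibrils (rabbit) or chicken gizzard smooth muscle myosin; 10-point dose response up to 40 μM.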

Data set [2] addresses cGMP-inhibited 3',5'-cyclic phosphodiesterase 3A (Homo sapiens, UniProt Q14432). Description: Inhibition of PDE3A (unknown origin) using cAMP as substrate preincubated for 20 mins followed by substrate addition measured after 30 mins by HTS assay. The essentials:
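PDE3A preincubated with compound in 50 mM Tris, 5 mM MgCl₂, pH 7.5, for 20 min at room temperature. Then 0.2 µM cAMP substrate added for 30 min at room temperature, followed by a PDELight stop/detection mix.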

Data set [3] can be described thus: Plasma protein binding in rat assessed as unbound fraction at 5 uM incubated for 6 hrs by equilibrium dialysis based HPLC analysis. The class given is ADME, cell-free. The essentials:
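Equilibrium dialysis: compound added at 5 μM to the buffer chamber, shaken against rat plasma for 6 h at 37 °C. Both chambers analysed by HPLC against standards; reported as % unbound.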
On the technique in general: Equilibrium dialysis compares concentrations on both sides of a semipermeable membrane.

Data set [4] can be described thus: Clearance in Sprague-Dawley rat at 0.5 mg/kg,iv administered as bolus injection measured after 24 hrs by HPLC analysis. Format: ADME, organism-based. The settings on record: in vivo. The method, boiled down:
(§2)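 Male Sprague-Dawley rats given a single intravenous bolus; blood sampled from just before dosing to 24 h after; compound in blood or plasma measured by HPLC against a standard.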

Data set [5] is described as follows: Half life in Sprague-Dawley rat at 0.5 mg/kg,iv administered as bolus injection measured after 24 hrs by HPLC analysis. The class given is ADME, organism-based. The settings on record: in vivo. The essentials:
as §2

Data set [6] is described as follows: Volume of distribution in Sprague-Dawley rat at 0.5 mg/kg,iv administered as bolus injection measured after 24 hrs by HPLC analysis. Format: ADME, organism-based. The settings on record: in vivo. The method, boiled down:
as §2

Data set [7] can be described thus: Solubility of compound at pH 6.8 incubated for 12 hrs by HPLC analysis. Format: physicochemical. As to conditions: buffer, pH 6.8, 12 h. The essentials: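 Agitated 12 h at room temperature in pH 6.8 monopotassium phosphate JP2 buffer, filtered, quantified by HPLC against a standard.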
Data set [8] is filed under the species Bos taurus. Nature of the data set: Activation of full-length myosin ATPase activity in bovine slow skeletal myofibrils in presence of CaCl2 and ATP by HTS assay. Format: tissue-based. As to conditions: filed as activator. The essentials: as §1
The species entered for data set [9] is Oryctolagus cuniculus. As to conditions: Fast skeletal myofibrils.
The species named for data set [10] is Gallus gallus. As to conditions: Gizzard.
Data set [11] is filed under the species Oryctolagus cuniculus. Nature of the data set: Activation of Myosin S1 ATPase activity in rabbit fast skeletal myofibrils at 40 uM in presence of bovine cardiac thin filament. The settings on record: filed as activator. Format: tissue-based.
The species named for data set [12] is Bos taurus. Nature of the data set: Activation of Myosin S1 ATPase activity in bovine Cardiomyofibril at 40 uM in presence of bovine cardiac thin filament. Format: tissue-based. As to conditions: filed as activator.
The species named for data set [13] is Oryctolagus cuniculus. Nature of the data set: Activation of full-length myosin ATPase activity in rabbit fast skeletal myofibrils at 0.01 to 40 uM in presence of CaCl2 and ATP by HTS assay. The settings on record: dose 0.01-40 µM.
Data set [14] relates to Cardiac muscle cell. Nature of the data set: Induction of Sprague-Dawley rat Cardiomyocyte contractility assessed as increase in myocyte relaxation time at 10 uM incubated for 5 mins by imaging analysis relative to control. The class given is functional. On the set-up: scale not given: the % may be the effect or the level left.
Data set [15] concerns Cardiac muscle cell. Nature of the data set: Induction of Sprague-Dawley rat Cardiomyocyte contractility assessed as increase in myocyte fractional shortening at 10 uM incubated for 5 mins by imaging analysis. The class given is functional, cell-based.
In data set [16] the test system is Cardiac muscle cell. Description: Induction of Sprague-Dawley rat Cardiomyocyte contractility by measuring myocyte relaxation time at 10 uM incubated for 5 mins by imaging analysis. The class given is functional.
The species named for data set [17] is Bos taurus. Nature of the data set: Activation of full-length myosin ATPase activity in bovine slow skeletal myofibrils at 0.01 to 100 uM in presence of CaCl2 and ATP by HTS assay. The class given is tissue-based. The settings on record: dose 0.01-100 µM.
For data set [18], the species on record is Gallus gallus. Description: Activation of full-length myosin ATPase activity in chicken Gizzard at 0.01 to 40 uM in presence of CaCl2 and ATP by HTS assay. The settings on record: dose 0.01-40 µM.
For data set [19], the species on record is Bos taurus. Description: Activation of full-length myosin ATPase activity in bovine Cardiomyofibril at 0.01 to 100 uM in presence of CaCl2 and ATP by HTS assay. Format: tissue-based. As to conditions: dose 0.01-100 µM.
Data set [20] has as its system Cardiac muscle cell. Description: Induction of Sprague-Dawley rat Cardiomyocyte contractility by measuring myocyte relaxation velocity at 10 uM incubated for 5 mins by imaging analysis. The class given is functional.
Data set [21] relates to Cardiac muscle cell. Nature of the data set: Induction of Sprague-Dawley rat Cardiomyocyte contractility assessed as increase in myocyte relaxation velocity at 10 uM incubated for 5 mins by imaging analysis relative to control. Format: functional. On the set-up: scale not given: the % may be the effect or the level left.

In brackets after ≈: the same amount, converted by molar mass. Activity calls are given as the source filed them. The rule behind the calls is not given here.

Sequence of cGMP-inhibited 3',5'-cyclic phosphodiesterase 3A (Q14432 whole entry): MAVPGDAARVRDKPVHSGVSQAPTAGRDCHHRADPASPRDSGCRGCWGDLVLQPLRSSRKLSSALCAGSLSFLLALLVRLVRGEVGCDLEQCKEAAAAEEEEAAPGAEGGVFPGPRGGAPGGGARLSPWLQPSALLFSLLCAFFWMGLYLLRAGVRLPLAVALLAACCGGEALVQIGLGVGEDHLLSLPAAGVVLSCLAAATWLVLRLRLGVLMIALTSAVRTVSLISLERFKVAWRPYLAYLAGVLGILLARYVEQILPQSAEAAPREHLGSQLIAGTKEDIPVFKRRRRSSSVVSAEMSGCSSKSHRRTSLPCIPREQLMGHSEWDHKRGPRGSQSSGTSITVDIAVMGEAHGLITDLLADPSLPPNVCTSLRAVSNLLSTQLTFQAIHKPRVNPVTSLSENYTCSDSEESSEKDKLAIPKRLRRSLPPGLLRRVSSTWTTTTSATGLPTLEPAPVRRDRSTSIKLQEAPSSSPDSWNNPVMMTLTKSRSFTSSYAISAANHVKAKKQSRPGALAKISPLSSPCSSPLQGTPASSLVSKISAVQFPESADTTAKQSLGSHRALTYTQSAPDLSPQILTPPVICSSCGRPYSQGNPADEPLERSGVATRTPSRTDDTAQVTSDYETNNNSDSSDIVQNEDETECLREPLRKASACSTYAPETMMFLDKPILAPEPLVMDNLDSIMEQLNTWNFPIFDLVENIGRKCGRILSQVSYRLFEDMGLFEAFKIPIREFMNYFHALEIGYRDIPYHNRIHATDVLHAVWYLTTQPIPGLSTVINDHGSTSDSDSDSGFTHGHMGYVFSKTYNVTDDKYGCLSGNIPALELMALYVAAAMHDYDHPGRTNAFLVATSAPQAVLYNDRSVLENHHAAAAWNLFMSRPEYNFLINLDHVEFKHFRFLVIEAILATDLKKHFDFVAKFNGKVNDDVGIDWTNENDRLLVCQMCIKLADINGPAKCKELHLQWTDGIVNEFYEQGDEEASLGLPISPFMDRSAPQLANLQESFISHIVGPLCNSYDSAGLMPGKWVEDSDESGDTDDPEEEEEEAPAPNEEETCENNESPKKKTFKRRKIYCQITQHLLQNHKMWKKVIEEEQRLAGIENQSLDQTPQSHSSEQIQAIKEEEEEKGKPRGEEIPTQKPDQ

Broadly, the IC50 is the concentration that gives 50% inhibition. Turning to `Cn1c(=O)[nH]c(=O)c2cc(S(=O)(=O)Nc3ccc(-c4ccccc4)cc3)ccc21`, in the data set filed under Bos taurus [1] (filed as activator), the EC40 is < 0.1 µM. The compound also displayed an IC50 in [2] of 4.6 µM.
`O=c1[nH]c(=O)c2cc(S(=O)(=O)Nc3ccc(-c4ccccc4)cn3)ccc2[nH]1`: the EC40 in the data set listed under Bos taurus [1] (filed as activator) amounted to 18 µM.
As for `C[C@H]1C[C@H](C)CN(c2ccc(NS(=O)(=O)c3ccc4c(c3)c(=O)[nH]c(=O)n4C)cn2)C1`, the EC40 in the data set filed under Bos taurus [1] (filed as activator) stood at 21.9 µM.
For `Cn1c(=O)[nH]c(=O)c2cc(S(=O)(=O)Nc3ccc(N4CCCCC4)nc3)ccc21`, the EC40 in the data set listed under Bos taurus [1] was > 30 µM.
Regarding `C[C@@H]1C[C@H](C)CN(c2ccc(NS(=O)(=O)c3ccc4c(c3)c(=O)[nH]c(=O)n4C)cn2)C1`, in the data set listed under Bos taurus [1] (filed as activator), the EC40 came out at 11.1 µM.
The term fraction unbound denotes the share of the substance not bound to proteins or other matrix. By clearance is commonly meant the volume of plasma or blood freed of the substance per unit of time. As for `COc1cc2nc(C)[nH]c(=O)c2cc1S(=O)(=O)Nc1ccc(N2C[C@H](C)C[C@@H](C)C2)nc1`, the fraction unbound at 6 h, 5 µM in data set [3] is 0.008. Besides, the clearance in data set [4] is 0.1 mL/min/kg. Further, in data set [5], the t1/2 is 2.3 h. Moreover, the EC40 in the data set listed under Bos taurus [1] (filed as activator) stood at 0.7 µM. Further, the IC50 in data set [2] is > 40 µM.
As to `O=c1[nH]c(=O)c2cc(S(=O)(=O)Nc3cnc(-c4ccccc4)nc3)ccc2[nH]1`, in the data set listed under Bos taurus [1], the EC40 was > 39 µM.
For the compound `C[C@@H]1CCCN(c2ccc(NS(=O)(=O)c3ccc4c(c3)c(=O)[nH]c(=O)n4C)cn2)C1`, the EC40 in the data set listed under Bos taurus [1] (filed as activator) is 4.3 µM.
For `CN(c1ccc(-c2ccccc2)cc1)S(=O)(=O)c1ccc2[nH]c(=O)[nH]c(=O)c2c1`, the EC40 in the data set filed under Bos taurus [1] was > 39 µM.
For orientation: Vd means a proportionality between amount in the body and measured concentration, not a real space. On to `Cc1nc2cc(OCCN3CCOCC3)c(S(=O)(=O)Nc3ccc(N4C[C@H](C)C[C@@H](C)C4)nc3)cc2c(=O)[nH]1`, for which the Vd in data set [6] was 3.8 L/kg. The fraction unbound at 6 h, 5 µM in [3] amounted to 0.037. In [4], this compound registered a clearance of 7.1 mL/min/kg. In [5], this compound registered a t1/2 of 0.6 h. Moreover, in the data set filed under Bos taurus [1] (filed as activator), the EC40 came out at 0.7 µM. Besides, in [2], the IC50 was > 40 µM.
On to `O=c1[nH]c(=O)c2cc(S(=O)(=O)Nc3ccccc3)ccc2[nH]1`, for which the EC40 in the data set listed under Bos taurus [1] was > 39 µM.
The compound `CNc1cc2nc(C)[nH]c(=O)c2cc1S(=O)(=O)Nc1ccc(N2C[C@H](C)C[C@@H](C)C2)nc1` registered a Vd in data set [6] of 1.8 L/kg. In addition, the fraction unbound at 6 h, 5 µM in data set [3] came out at 0.012. In addition, the clearance in [4] came to 3.3 mL/min/kg. The t1/2 in data set [5] was found to be 1.1 h. Besides, in the data set listed under Bos taurus [1] (filed as activator), the EC40 was 1.4 µM. Moreover, in [2], the IC50 is > 40 µM.
For `O=c1[nH]c(=O)c2cc(S(=O)(=O)Nc3ccc(-c4ccccc4)nc3)ccc2[nH]1`, the EC40 in the data set listed under Bos taurus [1] (filed as activator) is 5.3 µM.
For orientation: solubility means the concentration that dissolves in the medium under given conditions. The compound `O=c1[nH]c(=O)c2cc(S(=O)(=O)Nc3ccc(-c4ccccc4)cc3)ccc2[nH]1` showed a solubility in data set [7] of 2.4 µM (≈ 0.944 µg/mL). Further, the EC40 was < 0.1 µM in the data set listed under Bos taurus [8], < 0.1 µM in the data set listed under Bos taurus [1] (filed as activator), > 39.2 µM in the data set filed under Oryctolagus cuniculus [9] and > 39.2 µM in the data set filed under Gallus gallus [10]. This compound had an IC50 in data set [2] of 4.6 µM.
Turning to `C[C@@H]1C[C@@H](C)CN(c2ccc(NS(=O)(=O)c3ccc4c(c3)c(=O)[nH]c(=O)n4C)cn2)C1`, in the data set listed under Bos taurus [1] (filed as activator), the EC40 was 0.5 µM.
For the compound `O=c1[nH]c2ccc(S(=O)(=O)Nc3ccc(-c4ccccc4)cc3)cc2[nH]1`, the outcome in the data set filed under Oryctolagus cuniculus [11] and in the data set filed under Bos taurus [12] was Active. For the same compound, the EC40 in the data set listed under Bos taurus [1] (filed as activator) turned out to be 5.5 µM.
For the compound `C[C@H]1CCCN(c2ccc(NS(=O)(=O)c3ccc4c(c3)c(=O)[nH]c(=O)n4C)cn2)C1`, the EC40 in the data set filed under Bos taurus [1] was > 33 µM.
Regarding `O=c1[nH]c(=O)c2cc(S(=O)(=O)Nc3ccc(N4CCCCCC4)cc3)ccc2[nH]1`, the result in the data set filed under Oryctolagus cuniculus [13], in the data set filed under Bos taurus [17], in the data set listed under Gallus gallus [18] and in the data set listed under Bos taurus [19] was inactive. The result in the data set filed under Oryctolagus cuniculus [11], in the data set with Cardiac muscle cell [15] and in the data set listed under Bos taurus [12] was Active. In addition, the Activity in the data set on Cardiac muscle cell [14] worked out at 30%; with Cardiac muscle cell [20], 55.4 um/s; with Cardiac muscle cell [21], 23%. This compound gave a solubility in data set [7] of 2.3 µM (≈ 0.953 µg/mL). In the data set on Cardiac muscle cell [16], the Time came out at 0.308 s. Besides, the EC40 in the data set filed under Bos taurus [8] is 1.7 µM; in the data set filed under Bos taurus [1] (filed as activator), 1.1 µM; in the data set filed under Oryctolagus cuniculus [9], > 39.2 µM; in the data set listed under Gallus gallus [10], > 39.2 µM. The IC50 in [2] came to 2.3 µM.
In the case of `Cc1nc2ccc(S(=O)(=O)Nc3ccc(N4C[C@H](C)C[C@@H](C)C4)nc3)cc2c(=O)[nH]1`, the EC40 in the data set listed under Bos taurus [1] (filed as activator) worked out at 4.5 µM. In addition, the half-inhibitory concentration (IC50) in data set [2] was > 40 µM.
